From ChEMBL document CHEMBL1151741, “Aryl bis(diazeniumdiolates): potent inducers of S-glutathionylation of cellular proteins and their in vitro antiproliferative activities” (J Med Chem, 2008)
Each block holds one compound with its values, some of them ahead of it. Calls of active or inactive are those of the source. The calls are words filed in the database; no cut-off is given here.

Legend:
[1] = Nitric oxide release measured per mole of compound at pH 7.4 in presence of glutathione
Method in brief: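 Compound stock was injected into 0.1 M phosphate buffer, pH 7.4, containing 4 mM GSH and 50 μM DTPA, sparged with inert gas. NO was followed by chemiluminescence at 37 °C until the signal returned to baseline (25 min – 5 h). The integrated curve gave mol NO per mol compound.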

HL-60 [2] = test: Antiproliferative activity against human HL-60 cells after 72 hrs by MTT assay; type: functional, cell-based; conditions: HL-60, 72 h
Method in brief: (§1)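 Cells kept in RPMI 1640 with 10% fetal calf serum, penicillin/streptomycin and 2 mM glutamine at 37 °C, 5% CO2. Seeded at 10⁴ per well and grown 24 h. Increasing drug concentrations (from 10 mM DMSO stocks, diluted in PBS) were added for 72 h at 37 °C. Proliferation was read by MTT. Six repeats per concentration, at least two independent experiments. IC50 is 50% proliferation inhibition; TGI is total growth inhibition.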

U-937 = test: Antiproliferative activity against human U937 cells after 72 hrs by MTT assay; type: functional, cell-based; conditions: U-937, 72 h; method in brief: as §1
[3] = Antiproliferative activity against human H441 cells after 72 hrs by MTT assay; type: functional, cell-based; conditions: NCI-H441, 72 h; method in brief: as §1
A549 = test: Antiproliferative activity against human A549 cells after 72 hrs by MTT assay; type: functional, cell-based; conditions: A549, 72 h; method in brief: as §1
[4] = Antiproliferative activity against human HCT 116 cells after 72 hrs by MTT assay; type: functional, cell-based; conditions: HCT-116, 72 h; method in brief: as §1
HCT-15 = test: Antiproliferative activity against human HCT-15 cells after 72 hrs by MTT assay; type: functional, cell-based; conditions: HCT-15, 72 h; method in brief: as §1
HT-29 = test: Antiproliferative activity against human HT-29 cells after 72 hrs by MTT assay; type: functional, cell-based; conditions: HT-29, 72 h; method in brief: as §1
OVCAR-3 = test: Antiproliferative activity against human OVCAR-3 cells after 72 hrs by MTT assay; type: functional, cell-based; conditions: OVCAR-3, 72 h; method in brief: as §1
OVCAR-5 = test: Antiproliferative activity against human OVCAR5 cells after 72 hrs by MTT assay; type: functional, cell-based; conditions: OVCAR-5, 72 h; method in brief: as §1
PC-3 = test: Antiproliferative activity against human PC-3 cells after 72 hrs by MTT assay; type: functional, cell-based; conditions: PC-3, 72 h; method in brief: as §1
HL-60 [5] = test: Induction of protein S-glutathionylation in human HL-60 cell lysate at 5 uM; type: functional, cell-based
Method in brief: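 Equal numbers of HL-60 cells in complete RPMI medium were given 5 μM compound or a DMSO vehicle control. Cells were lysed in pH 7.2 Hepes/NP-40/deoxycholate buffer with protease inhibitors. 10 μg of protein was run on SDS-PAGE under nonreducing conditions and blotted to PVDF. Blots were probed with anti-glutathione monoclonal antibody (1:1000, 3 h, room temperature), then HRP secondary, with ECL detection. Blots were stripped and reprobed for β-actin as a loading control.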

Compound: CNc1ccc(C(=O)Oc2cc(O/N=[N+](\[O-])N(C)C)c([N+](=O)[O-])cc2[N+](=O)[O-])cc1
Activity [1]: 1.4 mol/mol
TGI (HL-60 [2]): > 10 µM
IC50 (U-937): 2700 nM
TGI (U-937): 5500 nM
IC50 [3]: 4.9 µM
TGI [3]: > 10 µM
IC50 (A549): > 10 µM
TGI (A549): > 10 µM
IC50 [4]: 5500 nM
TGI [4]: > 10 µM
IC50 (HCT-15): 5700 nM
TGI (HCT-15): > 10 µM
IC50 (HT-29): 7 µM
TGI (HT-29): > 10 µM
IC50 (OVCAR-3): 5000 nM
TGI (OVCAR-3): 9.5 µM
IC50 (OVCAR-5): 7800 nM
TGI (OVCAR-5): > 10 µM
IC50 (PC-3): > 10 µM
TGI (PC-3): > 10 µM
Activity (HL-60 [5]): Active

IC50 (HL-60 [2]): 1000 nM
Compound: CCN(CC)/[N+]([O-])=N/Oc1cc(O/N=[N+](\[O-])N(C)C)c([N+](=O)[O-])cc1[N+](=O)[O-]
Activity [1]: 3.8 mol/mol
TGI (HL-60 [2]): 2.3 µM
Activity (HL-60 [5]): Active

IC50 (HL-60 [2]): 2100 nM
Compound: CCOC(=O)N1CCN(/[N+]([O-])=N/Oc2cc(O/N=[N+](\[O-])N(CC)CC)c([N+](=O)[O-])cc2[N+](=O)[O-])CC1
Activity [1]: 3.1 mol/mol
TGI (HL-60 [2]): 5 µM
Activity (HL-60 [5]): Active

IC50 (HL-60 [2]): 1200 nM
Compound: CN(C)/[N+]([O-])=N/Oc1cc(O/N=[N+](\[O-])N2CCN(c3ncccn3)CC2)c([N+](=O)[O-])cc1[N+](=O)[O-]
Activity [1]: 3.5 mol/mol
TGI (HL-60 [2]): 5 µM
Activity (HL-60 [5]): Active

IC50 (HL-60 [2]): 1000 nM
IC50 (U-937): 800 nM
IC50 (A549): 5.1 µM
IC50 (HCT-15): 1700 nM
IC50 (HT-29): 2.4 µM
IC50 (OVCAR-3): 1700 nM
IC50 (OVCAR-5): 2500 nM
IC50 (PC-3): 3.3 µM
Compound: CN(C)/[N+]([O-])=N/Oc1cc(O/N=[N+](\[O-])N2CCCC2CO)c([N+](=O)[O-])cc1[N+](=O)[O-] (centres undefined)
Activity [1]: 3 mol/mol
TGI (HL-60 [2]): 2 µM
TGI (U-937): 1200 nM
IC50 [3]: 2.1 µM
TGI [3]: 4.5 µM
TGI (A549): 6 µM
IC50 [4]: 1600 nM
TGI [4]: 3.6 µM
TGI (HCT-15): 3.3 µM
TGI (HT-29): 4.5 µM
TGI (OVCAR-3): 3.8 µM
TGI (OVCAR-5): 4 µM
TGI (PC-3): 7 µM
Activity (HL-60 [5]): Active

IC50 (HL-60 [2]): 1200 nM
IC50 (U-937): 1300 nM
IC50 (A549): 9.1 µM
IC50 (HCT-15): 2500 nM
IC50 (HT-29): 4.5 µM
IC50 (OVCAR-3): 1300 nM
IC50 (OVCAR-5): 3300 nM
IC50 (PC-3): 5 µM
Compound: CCOC(=O)N1CCN(/[N+]([O-])=N/Oc2cc(O/N=[N+](\[O-])N(C)C)c([N+](=O)[O-])cc2[N+](=O)[O-])CC1
Activity [1]: 2.7 mol/mol
TGI (HL-60 [2]): 2 µM
TGI (U-937): 3000 nM
IC50 [3]: 5 µM
TGI [3]: 7 µM
TGI (A549): > 30 µM
IC50 [4]: 2400 nM
TGI [4]: 4 µM
TGI (HCT-15): 4 µM
TGI (HT-29): 10 µM
TGI (OVCAR-3): 2.3 µM
TGI (OVCAR-5): 9 µM
TGI (PC-3): 7 µM
Activity (HL-60 [5]): Active

IC50 (HL-60 [2]): 900 nM
IC50 (U-937): 900 nM
IC50 (A549): 3.9 µM
IC50 (HCT-15): 1600 nM
IC50 (HT-29): 2.5 µM
IC50 (OVCAR-3): 1400 nM
IC50 (OVCAR-5): 1900 nM
IC50 (PC-3): 3.3 µM
Compound: CCOC(=O)N1CCN(/[N+]([O-])=N/Oc2cc(O/N=[N+](\[O-])N3CCN(C(=O)N(CC)CC)CC3)c([N+](=O)[O-])cc2[N+](=O)[O-])CC1
Activity [1]: 2.9 mol/mol
TGI (HL-60 [2]): 3 µM
TGI (U-937): 3000 nM
IC50 [3]: 1.7 µM
TGI [3]: 4 µM
TGI (A549): 10 µM
IC50 [4]: 1500 nM
TGI [4]: 4 µM
TGI (HCT-15): 4.5 µM
TGI (HT-29): 6.5 µM
TGI (OVCAR-3): 4 µM
TGI (OVCAR-5): 5.5 µM
TGI (PC-3): 8 µM
Activity (HL-60 [5]): Active

IC50 (HL-60 [2]): 1500 nM
Compound: CC1CCCCN1/[N+]([O-])=N/Oc1cc(O/N=[N+](\[O-])N(C)C)c([N+](=O)[O-])cc1[N+](=O)[O-] (centres undefined)
Activity [1]: 3 mol/mol
TGI (HL-60 [2]): 4.9 µM
Activity (HL-60 [5]): Active

IC50 (HL-60 [2]): 2300 nM
Compound: CN(C)/[N+]([O-])=N/Oc1cc(O/N=[N+](\[O-])N2CCCC2)c([N+](=O)[O-])cc1[N+](=O)[O-]
Activity [1]: 3.6 mol/mol
TGI (HL-60 [2]): 4.9 µM
Activity (HL-60 [5]): Active

IC50 (HL-60 [2]): 2900 nM
Compound: CCN(CC)C(=O)N1CCN(/[N+]([O-])=N/Oc2cc(O/N=[N+](\[O-])N(CC)CC)c([N+](=O)[O-])cc2[N+](=O)[O-])CC1
Activity [1]: 3 mol/mol
TGI (HL-60 [2]): > 10 µM
Activity (HL-60 [5]): Active

IC50 (HL-60 [2]): 1900 nM
Compound: CCN(CC)C(=O)N1CCN(/[N+]([O-])=N/Oc2cc(O/N=[N+](\[O-])N(C)C)c([N+](=O)[O-])cc2[N+](=O)[O-])CC1
Activity [1]: 3.5 mol/mol
TGI (HL-60 [2]): 4.9 µM
Activity (HL-60 [5]): Active

IC50 (HL-60 [2]): 1600 nM
Compound: CCCOC(=O)N1CCN(/[N+]([O-])=N/Oc2cc(O/N=[N+](\[O-])N(C)C)c([N+](=O)[O-])cc2[N+](=O)[O-])CC1
Activity [1]: 3.7 mol/mol
TGI (HL-60 [2]): 3.9 µM
Activity (HL-60 [5]): Active

IC50 (HL-60 [2]): 900 nM
Compound: CCCCOC(=O)N1CCN(/[N+]([O-])=N/Oc2cc(O/N=[N+](\[O-])N(C)C)c([N+](=O)[O-])cc2[N+](=O)[O-])CC1
Activity [1]: 3.1 mol/mol
TGI (HL-60 [2]): 2.7 µM
Activity (HL-60 [5]): Active

IC50 (HL-60 [2]): 4000 nM
Compound: O=[N+]([O-])c1cc([N+](=O)[O-])c(O/N=[N+](\[O-])N2CCC[C@H]2CO)cc1O/N=[N+](\[O-])N1CCC[C@H]1CO
Activity [1]: 2.5 mol/mol
TGI (HL-60 [2]): > 10 µM
Activity (HL-60 [5]): Active

IC50 (HL-60 [2]): 9600 nM
Compound: O=C(O)[C@@H]1CCCN1/[N+]([O-])=N/Oc1cc(O/N=[N+](\[O-])N2CCC[C@H]2C(=O)O)c([N+](=O)[O-])cc1[N+](=O)[O-]
Activity [1]: 3.5 mol/mol
TGI (HL-60 [2]): > 10 µM
Activity (HL-60 [5]): inactive

IC50 (HL-60 [2]): 1800 nM
Compound: CCN(CC)/[N+]([O-])=N/Oc1cc(O/N=[N+](\[O-])N2CCCC2CO)c([N+](=O)[O-])cc1[N+](=O)[O-] (centres undefined)
Activity [1]: 3 mol/mol
TGI (HL-60 [2]): 4 µM
Activity (HL-60 [5]): Active

IC50 (HL-60 [2]): 1700 nM
Compound: CN(C)/[N+]([O-])=N/Oc1cc(O/N=[N+](\[O-])N2CCCCC2)c([N+](=O)[O-])cc1[N+](=O)[O-]
Activity [1]: 3.7 mol/mol
TGI (HL-60 [2]): 4.9 µM
Activity (HL-60 [5]): Active
